Measurements reported in ChEMBL document CHEMBL2176929, “Hepatoprotective iridoid glycosides from the roots of Rehmannia glutinosa” (J Nat Prod, 2012).
pIC50: −log10 of the molar value.

How the values were obtained:
[1] = Hepatoprotective activity in human HL7702 cells assessed as inhibition of D-galactosamine-induced cell damage at 10 uM preincubated for 1 hr prior to D-galactosamine challenge measured after 24 hrs by MTT assay relative to untreated control; assay type: functional; details: L02
In short: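 HL-7702 cells, 2 × 10^4 per well in RPMI 1640 with 10% FCS and penicillin/streptomycin, precultured 24 h at 37 °C in 5% CO2. Pretreated 1 h with samples (10 μM) or bicyclol (10 μM, positive control) in fresh medium, then given 25 mM D-galactosamine for 24 h. Medium removed, 0.5 mg/mL MTT for 4 h, formazan dissolved in DMSO, OD read at 492 nm. Inhibition (%) calculated by formula. Mean ± SD, n = 3 (normal/control n = 6).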

L02 = test: Hepatoprotective activity in D-galactosamine-treated human HL7702 cells assessed as survival rate at 10 uM preincubated for 1 hr prior to D-galactosamine challenge measured after 24 hrs by MTT assay relative to normal cell; assay type: functional; details: read-out: Survival
In short: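 HL-7702 cells, 2 × 10^4 per well in RPMI 1640 with 10% fetal calf serum, penicillin and streptomycin, precultured 24 h at 37 °C, 5% CO2. Test samples added in fresh medium for 1 h, then 25 mM D-galactosamine for 24 h. MTT 0.5 mg/mL, 4 h; formazan dissolved in DMSO, OD at 492 nm. Bicyclol 10 μM positive control; means ± SD, n = 3.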

BGC-823 = test: Cytotoxicity against human BGC823 cells after 4 days by MTT assay; assay type: functional, cell-based; details: BGC-823, 96 h
A549 = test: Cytotoxicity against human A549 cells after 4 days by MTT assay; assay type: functional, cell-based; details: A549, 96 h
A2780 = test: Cytotoxicity against human A2780 cells after 4 days by MTT assay; assay type: functional, cell-based; details: A2780, 96 h
Bel-7402 = test: Cytotoxicity against human Bel7402 cells after 4 days by MTT assay; assay type: functional, cell-based; details: Bel-7402, 96 h
HCT-8 = test: Cytotoxicity against human HCT8 cells after 4 days by MTT assay; assay type: functional, cell-based; details: HCT-8, 96 h

Compound | inhibition at 10 µM [1] [%] | viability at 10 µM (L02) [%] | pIC50 (BGC-823) | pIC50 (A549) | pIC50 (A2780) | pIC50 (Bel-7402) | pIC50 (HCT-8)
COC(=O)c1cc(OC)c2c(c1-c1c(CO)cc(OC)c3c1OCO3)OCO2 [BICYCLOL] | 16.7 | 63.6 |  |  |  |  | 
C[C@]1(O)C[C@@H](OC(=O)/C=C/c2ccccc2)[C@@H]2C=CO[C@@H](O[C@@H]3O[C@H](CO)[C@@H](O)[C@H](O)[C@H]3O)[C@@H]21 [REHMAGLUTOSIDE A] |  |  | < 5.00 | < 5.00 | < 5.00 | < 5.00 | < 5.00
COc1cc(C(=O)O[C@@H]2C[C@](C)(O)[C@H]3[C@H](O[C@@H]4O[C@H](CO)[C@@H](O)[C@H](O)[C@H]4O)OC=C[C@H]32)ccc1O[C@@H]1O[C@H](CO)[C@@H](O)[C@H](O)[C@H]1O [REHMAGLUTOSIDE B] |  |  | < 5.00 | < 5.00 | < 5.00 | < 5.00 | < 5.00
COc1cc(C(=O)O[C@@H]2C[C@](C)(O)[C@H]3[C@H](O[C@@H]4O[C@H](CO)[C@@H](O)[C@H](O)[C@H]4O)OC=C[C@H]32)cc(OC)c1O[C@@H]1O[C@@H](C)[C@H](O)[C@@H](O)[C@H]1O [REHMAGLUTOSIDE C] | 33.6 | 71 | < 5.00 | < 5.00 | < 5.00 | < 5.00 | < 5.00
C[C@]1(O)C[C@@H](OC(=O)CCc2cc(O)ccn2)[C@@H]2C=CO[C@@H](O[C@@H]3O[C@H](CO)[C@@H](O)[C@H](O)[C@H]3O)[C@@H]21 [REHMAGLUTOSIDE D] |  |  | < 5.00 | < 5.00 | < 5.00 | < 5.00 | < 5.00
COc1cc([C@@H]2Oc3c(O)cc(/C=C/C(=O)O[C@@H]4C[C@](C)(O)[C@H]5[C@H](O[C@@H]6O[C@H](CO)[C@@H](O)[C@H](O)[C@H]6O)OC=C[C@H]54)cc3[C@H]2CO)ccc1O [REHMAGLUTOSIDE E] |  |  | < 5.00 | < 5.00 | < 5.00 | < 5.00 | < 5.00
CC(/C=C/[C@@]1(O)C(C)(C)CCC[C@@]1(C)O)=C\C(=O)O[C@@H]1C[C@](C)(O)[C@H]2[C@H](O[C@@H]3O[C@H](CO)[C@@H](O)[C@H](O)[C@H]3O)OC=C[C@H]21 [REHMAGLUTOSIDE F] |  |  | < 5.00 | < 5.00 | < 5.00 | < 5.00 | < 5.00
CC(/C=C/[C@@]1(O)C(C)(C)C[C@H](O)C[C@@]1(C)O)=C\C(=O)O[C@@H]1C[C@](C)(O)[C@H]2[C@H](O[C@@H]3O[C@H](CO)[C@@H](O)[C@H](O)[C@H]3O)OC=C[C@H]21 [REHMAGLUTOSIDE G] | 38.7 | 73.2 | < 5.00 | < 5.00 | < 5.00 | < 5.00 | < 5.00
CC(/C=C/[C@@]1(O)C(C)(C)CC[C@@H](O)[C@@]1(C)O)=C\C(=O)O[C@@H]1C[C@](C)(O)[C@H]2[C@H](O[C@@H]3O[C@H](CO)[C@@H](O)[C@H](O)[C@H]3O)OC=C[C@H]21 [REHMAGLUTOSIDE H] |  |  | < 5.00 | < 5.00 | < 5.00 | < 5.00 | < 5.00
CC(/C=C/[C@@]1(O)C(C)(C)CCC[C@@]1(C)O[C@@H]1O[C@H](CO)[C@@H](O)[C@H](O)[C@H]1O)=C\C(=O)O[C@@H]1C[C@](C)(O)[C@H]2[C@H](O[C@@H]3O[C@H](CO)[C@@H](O)[C@H](O)[C@H]3O)OC=C[C@H]21 [REHMAGLUTOSIDE I] | 28.2 | 68.6 | < 5.00 | < 5.00 | < 5.00 | < 5.00 | < 5.00
C[C@]1(O)C[C@@H](O)[C@@H]2C=CO[C@@H](O[C@@H]3O[C@H](CO[C@H]4C[C@H]5[C@@H]([C@@H](O[C@@H]6O[C@H](CO)[C@@H](O)[C@H](O)[C@H]6O)O4)[C@](C)(O)C[C@@H]5O)[C@@H](O)[C@H](O)[C@H]3O)[C@@H]21 [REHMAGLUTOSIDE J] | 25.2 | 67.3 | < 5.00 | < 5.00 | < 5.00 | < 5.00 | < 5.00
C[C@]1(O)C[C@@H](O)[C@@H]2C=CO[C@@H](O[C@@H]3O[C@H](CO[C@@H]4C[C@H]5[C@@H]([C@@H](O[C@@H]6O[C@H](CO)[C@@H](O)[C@H](O)[C@H]6O)O4)[C@](C)(O)C[C@@H]5O)[C@@H](O)[C@H](O)[C@H]3O)[C@@H]21 [REHMAGLUTOSIDE K] | 35.5 | 71.8 | < 5.00 | < 5.00 | < 5.00 | < 5.00 | < 5.00
